test system: HepG2; assay: Antiproliferative activity against human HepG2 cells after 24 hrs by MTT assay; type: functional, cell-based; conditions: HepG2, 24 h
Summary of the method: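 Seeded at 1 × 10⁴ cells per well, incubated 24 h before treatment. MTT (20 µL of 5 mg/mL in PBS) added per well and incubated until purple precipitate appeared. Medium removed, precipitate dissolved in 150 µL DMSO, shaken 10 min, absorbance read at 570 nm. Growth expressed as percentage of untreated control.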

Compound | IC50 [µM]
COc1ccc(C(=O)/C=C/c2cccc3c2ccn3Cc2cccc(F)c2)c2c1C=CC(C)(C)O2 | > 10
COc1ccc(C(=O)/C=C/c2cccc3c2ccn3Cc2cccc(Cl)c2)c2c1C=CC(C)(C)O2 | > 10
COc1ccc(C(=O)/C=C/c2ccc3ccn(Cc4cccc(Cl)c4)c3c2)c2c1C=CC(C)(C)O2 | > 10
COc1ccc(C(=O)/C=C/c2cccc3ccn(C)c23)c2c1C=CC(C)(C)O2 | > 10
COCn1cc(/C=C/C(=O)c2ccc(OC)c3c2OC(C)(C)C=C3)c2ccccc21 | 4.7
COc1ccc(C(=O)/C=C/c2ccc3ccn(Cc4cccc(F)c4)c3c2)c2c1C=CC(C)(C)O2 | > 10
CCn1cc(/C=C/C(=O)c2ccc(OC)c3c2OC(C)(C)C=C3)c2ccccc21 | 3.01
COc1ccc(C(=O)/C=C/c2cn(Cc3ccc(Br)cc3)c3ccccc23)c2c1C=CC(C)(C)O2 | > 10
COc1ccc(C(=O)/C=C/c2cn(Cc3ccc(Cl)cc3)c3ccccc23)c2c1C=CC(C)(C)O2 | > 10
COc1ccc(C(=O)/C=C/c2ccc3cc[nH]c3c2)c2c1C=CC(C)(C)O2 | 4.95
COc1ccc(C(=O)/C=C/c2cn(CCN3CCOCC3)c3ccccc23)c2c1C=CC(C)(C)O2 | 3.23
COc1ccc(C(=O)/C=C/c2cccc3[nH]ccc23)c2c1C=CC(C)(C)O2 | 8.38
COc1ccc(C(=O)/C=C/c2cccc3ccn(Cc4cccc(Cl)c4)c23)c2c1C=CC(C)(C)O2 | > 10
COc1ccc(C(=O)/C=C/c2cn(Cc3ccccc3Br)c3ccccc23)c2c1C=CC(C)(C)O2 | > 10
COc1ccc(C(=O)/C=C/c2ccc3c(ccn3CCN3CCCCC3)c2)c2c1C=CC(C)(C)O2 | 4.45
COc1ccc(C(=O)/C=C/c2cccc3cc[nH]c23)c2c1C=CC(C)(C)O2 | 7.62
COc1ccc(C(=O)/C=C/c2ccc3ccn(Cc4cccc(Br)c4)c3c2)c2c1C=CC(C)(C)O2 | > 10
COc1ccc(C(=O)/C=C/c2cn(Cc3ccc(F)cc3)c3ccccc23)c2c1C=CC(C)(C)O2 | > 10
CCn1ccc2cccc(/C=C/C(=O)c3ccc(OC)c4c3OC(C)(C)C=C4)c21 | > 10
CCn1ccc2c(/C=C/C(=O)c3ccc(OC)c4c3OC(C)(C)C=C4)cccc21 | 5.54
COc1ccc(C(=O)/C=C/c2cn(Cc3ccc(C(F)(F)F)cc3)c3ccccc23)c2c1C=CC(C)(C)O2 | 3.46
COc1ccc(C(=O)/C=C/c2cccc3ccn(Cc4cccc(Br)c4)c23)c2c1C=CC(C)(C)O2 | > 10
COc1ccc(C(=O)/C=C/c2cn(Cc3ccccc3C(F)(F)F)c3ccccc23)c2c1C=CC(C)(C)O2 | > 10
COc1ccc(C(=O)/C=C/c2cccc3c2ccn3Cc2cccc(Br)c2)c2c1C=CC(C)(C)O2 | > 10
COc1ccc(C(=O)/C=C/c2ccc3ccn(C)c3c2)c2c1C=CC(C)(C)O2 | 8.85
CCn1ccc2ccc(/C=C/C(=O)c3ccc(OC)c4c3OC(C)(C)C=C4)cc21 | > 10
COc1ccc(C(=O)/C=C/c2cn(Cc3cccc(F)c3)c3ccccc23)c2c1C=CC(C)(C)O2 | 3.09
COc1ccc(C(=O)/C=C/c2cccc3ccn(Cc4cccc(F)c4)c23)c2c1C=CC(C)(C)O2 | > 10
COc1ccc(C(=O)/C=C/c2cn(CC(C)C)c3ccccc23)c2c1C=CC(C)(C)O2 | > 10

These reach a lower IC50. Values come first.

IC50 [µM] | Compound
0.86 | Cc1ccc(S(=O)(=O)Oc2ccc(C(=O)/C=C/c3ccc4c(ccn4C)c3)c3c2C=CC(C)(C)O3)cc1
0.46 | CCCOc1ccc(C(=O)/C=C/c2ccc3c(ccn3C)c2)c2c1C=CC(C)(C)O2
2.81 | COc1ccc(C(=O)/C=C/c2cn(CC=C(C)C)c3ccccc23)c2c1C=CC(C)(C)O2
1.53 | Cn1ccc2cc(/C=C/C(=O)c3ccc(OS(=O)(=O)c4c(F)c(F)c(F)c(F)c4F)c4c3OC(C)(C)C=C4)ccc21
1.78 | COc1ccc(C(=O)/C=C/c2cn(Cc3ccccc3)c3ccccc23)c2c1C=CC(C)(C)O2
0.52 | CC(=O)Oc1ccc(C(=O)/C=C/c2ccc3c(ccn3C)c2)c2c1C=CC(C)(C)O2
0.37 | CC(C)C(=O)Oc1ccc(C(=O)/C=C/c2ccc3c(ccn3C)c2)c2c1C=CC(C)(C)O2
1.55 | Cn1ccc2cc(/C=C/C(=O)c3ccc(OS(=O)(=O)c4cccc(C(F)(F)F)c4)c4c3OC(C)(C)C=C4)ccc21
1.38 | COc1ccc(C(=O)/C=C/c2cn(Cc3cccc(Br)c3)c3ccccc23)c2c1C=CC(C)(C)O2
2.75 | COc1ccc(C(=O)/C=C/c2cccc3c2ccn3C)c2c1C=CC(C)(C)O2
2.75 | COc1ccc(C(=O)/C=C/c2cn(Cc3ccccc3F)c3ccccc23)c2c1C=CC(C)(C)O2
0.62 | Cn1ccc2cc(/C=C/C(=O)c3ccc(OS(=O)(=O)c4ccc(Br)cc4C(F)(F)F)c4c3OC(C)(C)C=C4)ccc21
0.97 | CC(C)COc1ccc(C(=O)/C=C/c2ccc3c(ccn3C)c2)c2c1C=CC(C)(C)O2
0.57 | COc1cc([N+](=O)[O-])ccc1S(=O)(=O)Oc1ccc(C(=O)/C=C/c2ccc3c(ccn3C)c2)c2c1C=CC(C)(C)O2
0.84 | COc1ccc(C(=O)/C=C/c2ccc3c(ccn3C)c2)c2c1C=CC(C)(C)O2
0.75 | CCOc1ccc(C(=O)/C=C/c2ccc3c(ccn3C)c2)c2c1C=CC(C)(C)O2
0.78 | CC(C)Oc1ccc(C(=O)/C=C/c2ccc3c(ccn3C)c2)c2c1C=CC(C)(C)O2
2.23 | COc1ccc(C(=O)/C=C/c2cn(C)c3ccccc23)c2c1C=CC(C)(C)O2
1.06 | COc1ccc(C(=O)/C=C/c2ccc3[nH]ccc3c2)c2c1C=CC(C)(C)O2
0.67 | CCCCCOc1ccc(C(=O)/C=C/c2ccc3c(ccn3C)c2)c2c1C=CC(C)(C)O2
2.13 | COc1ccc(C(=O)/C=C/c2cn(Cc3cccc(Cl)c3)c3ccccc23)c2c1C=CC(C)(C)O2
0.75 | COc1cccc(S(=O)(=O)Oc2ccc(C(=O)/C=C/c3ccc4c(ccn4C)c3)c3c2C=CC(C)(C)O3)c1
0.63 | CCCCOc1ccc(C(=O)/C=C/c2ccc3c(ccn3C)c2)c2c1C=CC(C)(C)O2
0.69 | Cn1ccc2cc(/C=C/C(=O)c3ccc(OS(=O)(=O)c4cc(F)cc(F)c4)c4c3OC(C)(C)C=C4)ccc21
2.18 | COc1ccc(C(=O)/C=C/c2cn(Cc3cccc(C(F)(F)F)c3)c3ccccc23)c2c1C=CC(C)(C)O2
1.87 | CC(C)c1ccc(S(=O)(=O)Oc2ccc(C(=O)/C=C/c3ccc4c(ccn4C)c3)c3c2C=CC(C)(C)O3)cc1
1.94 | COc1ccc(C(=O)/C=C/c2cn(Cc3ccccc3Cl)c3ccccc23)c2c1C=CC(C)(C)O2
0.92 | CCCCC(=O)Oc1ccc(C(=O)/C=C/c2ccc3c(ccn3C)c2)c2c1C=CC(C)(C)O2
